Test results as given in ChEMBL document CHEMBL5154850, “A platform for the rapid synthesis of proteolysis targeting chimeras (Rapid-TAC) under miniaturized conditions” (Eur J Med Chem, 2022).
Activity calls are given as the source filed them. The calls are words filed in the database; no cut-off is given here.

Key:
[1] = target: T1, von Hippel-Lindau disease tumor suppressor/Androgen receptor (Homo sapiens, UniProt P10275+P40337); assay: PROTAC activity at VHL/AR in human LNCaP cells assessed as induction of AR degradation at 1 to 10 uM measured after 16 hrs by western blot analysis; assay type: cell-based; conditions: dose 1-10 µM
Procedure, shortened: (§1)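 LNCaP cells kept in RPMI with 10% FBS, 1% HEPES, 1% sodium pyruvate and 1% penicillin/streptomycin at 37 °C, 5% CO2, then exposed to PROTACs for 16 h. Lysis in RIPA buffer with protease inhibitors and 1 mM PMSF. BCA-equalized protein run on 7.5% SDS-PAGE, blocked in 5% milk/TBS-T, anti-AR primary overnight at 4 °C, β-actin loading control, HRP secondary 1 h, chemiluminescent imaging.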
Target sequence in this assay (P10275 whole entry, looked up): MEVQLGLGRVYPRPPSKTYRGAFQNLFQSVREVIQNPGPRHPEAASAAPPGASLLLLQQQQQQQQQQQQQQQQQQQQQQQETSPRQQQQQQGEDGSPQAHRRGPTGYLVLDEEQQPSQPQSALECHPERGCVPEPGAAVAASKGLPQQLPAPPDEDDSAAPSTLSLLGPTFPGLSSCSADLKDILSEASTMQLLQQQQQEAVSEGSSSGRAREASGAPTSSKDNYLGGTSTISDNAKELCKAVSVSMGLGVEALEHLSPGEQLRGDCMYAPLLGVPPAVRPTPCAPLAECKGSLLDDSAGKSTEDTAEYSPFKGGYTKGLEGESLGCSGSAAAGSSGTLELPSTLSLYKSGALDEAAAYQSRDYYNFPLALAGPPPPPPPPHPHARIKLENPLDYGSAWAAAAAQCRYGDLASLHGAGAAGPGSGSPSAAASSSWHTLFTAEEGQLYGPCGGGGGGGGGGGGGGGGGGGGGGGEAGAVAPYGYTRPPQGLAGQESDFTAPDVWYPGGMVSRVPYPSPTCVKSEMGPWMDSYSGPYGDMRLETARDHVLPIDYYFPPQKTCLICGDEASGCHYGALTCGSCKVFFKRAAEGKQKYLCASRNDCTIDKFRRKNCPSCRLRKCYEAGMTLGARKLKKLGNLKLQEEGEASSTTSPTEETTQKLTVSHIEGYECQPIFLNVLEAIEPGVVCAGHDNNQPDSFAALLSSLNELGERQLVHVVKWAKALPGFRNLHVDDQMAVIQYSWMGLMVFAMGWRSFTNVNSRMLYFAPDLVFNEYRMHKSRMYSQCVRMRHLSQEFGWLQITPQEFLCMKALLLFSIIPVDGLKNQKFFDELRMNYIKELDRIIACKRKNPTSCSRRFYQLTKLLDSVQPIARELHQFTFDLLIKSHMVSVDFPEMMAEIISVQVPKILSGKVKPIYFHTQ
Target sequence in this assay (P40337 whole entry, looked up): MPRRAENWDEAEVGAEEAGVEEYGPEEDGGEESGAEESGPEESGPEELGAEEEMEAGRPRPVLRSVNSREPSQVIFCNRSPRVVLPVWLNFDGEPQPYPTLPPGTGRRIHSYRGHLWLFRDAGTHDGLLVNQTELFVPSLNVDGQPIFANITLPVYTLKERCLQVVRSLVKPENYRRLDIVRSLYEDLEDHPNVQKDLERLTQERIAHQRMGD

[2] = target: T1, von Hippel-Lindau disease tumor suppressor/Androgen receptor; assay: PROTAC activity at VHL/AR in human LNCaP cells assessed as induction of AR degradation at 1 uM measured after 16 hrs by western blot analysis relative to control; assay type: cell-based; procedure, shortened: as §1
Target sequence in this assay (P10275 whole entry, looked up): as the sequence (P10275 whole entry, looked up) above
Target sequence in this assay (P40337 whole entry, looked up): as the sequence (P40337 whole entry, looked up) above

[3] = target: T1, von Hippel-Lindau disease tumor suppressor/Androgen receptor; assay: PROTAC activity at VHL/AR in human LNCaP cells assessed as induction of AR degradation at 10 uM measured after 16 hrs by western blot analysis relative to control; assay type: cell-based; procedure, shortened: as §1
Target sequence in this assay (P10275 whole entry, looked up): as the sequence (P10275 whole entry, looked up) above
Target sequence in this assay (P40337 whole entry, looked up): as the sequence (P40337 whole entry, looked up) above

[4] = target: T1, von Hippel-Lindau disease tumor suppressor/Androgen receptor; assay: PROTAC activity at VHL/AR in human LNCaP cells assessed as induction of AR degradation at 0.01 to 1 uM measured after 16 hrs by western blot analysis; assay type: cell-based; conditions: dose 0.1-10 µM, in the assay text read “0.1 to 10 uM” for “0.01 to 1 uM”; procedure, shortened: as §1
Target sequence in this assay (P10275 whole entry, looked up): as the sequence (P10275 whole entry, looked up) above
Target sequence in this assay (P40337 whole entry, looked up): as the sequence (P40337 whole entry, looked up) above

[5] = target: T1, von Hippel-Lindau disease tumor suppressor/Androgen receptor; assay: PROTAC activity at VHL/AR in human LNCaP cells assessed as reduction in AR level at 100 nM measured after 6 hrs by western blot analysis; assay type: cell-based
Procedure, shortened: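 AR time-course blot in LNCaP cells (RPMI, 10% FBS, 37 °C, 5% CO2) with degrader at 100 nM over varied exposure times. Lysates in RIPA with protease inhibitors, equal protein by BCA, 7.5% SDS-PAGE, anti-AR overnight at 4 °C, β-actin loading reference, HRP detection.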
Target sequence in this assay (P10275 whole entry, looked up): as the sequence (P10275 whole entry, looked up) above
Target sequence in this assay (P40337 whole entry, looked up): as the sequence (P40337 whole entry, looked up) above

[6] = target: T1, von Hippel-Lindau disease tumor suppressor/Androgen receptor; assay: PROTAC activity at VHL/AR in human LNCaP cells assessed as induction of AR degradation measured after 16 hrs by western blot analysis; assay type: cell-based; procedure, shortened: as §1
Target sequence in this assay (P10275 whole entry): as the sequence (P10275 whole entry, looked up) above
Target sequence in this assay (P40337 whole entry): as the sequence (P40337 whole entry, looked up) above

[7] = target: T2, von Hippel-Lindau disease tumor suppressor/Bromodomain-containing protein 4 (Homo sapiens, UniProt O60885+P40337); assay: PROTAC activity at VHL/BRD4 in human MV4-11 cells assessed as induction of BRD4 degradation at 1 uM measured after 24 hrs by western blot analysis; assay type: cell-based
T2 sequence (P40337 whole entry, looked up, other chains not shown): as the sequence (P40337 whole entry, looked up) above
Procedure, shortened: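 MV-4-11 cells grown in IMDM with 10% FBS and 1% penicillin/streptomycin at 37 °C, 5% CO2. Library screen at 1 and 10 μM for 24 h; follow-up at 100, 30, 10 and 3 nM and dose response for 12 h. RIPA lysates, BCA-normalized, 7.5% SDS-PAGE, anti-BRD4 overnight at 4 °C, β-actin control, HRP-secondary chemiluminescence.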

[8] = target: T2, von Hippel-Lindau disease tumor suppressor/Bromodomain-containing protein 4; assay: PROTAC activity at VHL/BRD4 in human MV4-11 cells assessed as induction of BRD4 degradation measured after 12 hrs by western blot analysis
[9] = target: T2, von Hippel-Lindau disease tumor suppressor/Bromodomain-containing protein 4; assay: PROTAC activity at VHL/BRD4 in human MV4-11 cells assessed as induction of BRD4 degradation at 3 to 100 nM measured after 12 hrs by western blot analysis; conditions: dose 3-100 nM

SMILES | Activity [1] | further results
Cc1ncsc1-c1ccc(CNC(=O)[C@@H]2C[C@@H](O)CN2C(=O)[C@@H](NC(=O)CCCCCN2Cc3cc(C(=O)N[C@H]4C(C)(C)[C@H](Oc5ccc(C#N)c(Cl)c5)C4(C)C)ccc3C2=O)C(C)(C)C)cc1 | Active | 
CC1(C)[C@H](NC(=O)c2ccc3c(c2)CN(C2CCC(=O)NC2=O)C3=O)C(C)(C)[C@H]1Oc1ccc(C#N)c(Cl)c1 (some centres not stated) | Active | 
Cc1ncsc1-c1ccc(CNC(=O)[C@@H]2C[C@@H](O)CN2C(=O)[C@@H](NC(=O)CCCCCCCCCCN2Cc3cc(C(=O)N[C@H]4C(C)(C)[C@H](Oc5ccc(C#N)c(Cl)c5)C4(C)C)ccc3C2=O)C(C)(C)C)cc1 | Active | 
Cc1ncsc1-c1ccc(CNC(=O)[C@@H]2C[C@@H](O)CN2C(=O)[C@@H](NC(=O)COCCN2Cc3cc(C(=O)N[C@H]4C(C)(C)[C@H](Oc5ccc(C#N)c(Cl)c5)C4(C)C)ccc3C2=O)C(C)(C)C)cc1 | Active | 
Cc1ncsc1-c1ccc(CNC(=O)[C@@H]2C[C@@H](O)CN2C(=O)[C@@H](NC(=O)CCCCN2Cc3cc(C(=O)N[C@H]4C(C)(C)[C@H](Oc5ccc(C#N)c(Cl)c5)C4(C)C)ccc3C2=O)C(C)(C)C)cc1 | Active | 
Cc1ncsc1-c1ccc(CNC(=O)[C@@H]2C[C@@H](O)CN2C(=O)[C@@H](NC(=O)COCCOCCOCCOCCN2Cc3cc(C(=O)N[C@H]4C(C)(C)[C@H](Oc5ccc(C#N)c(Cl)c5)C4(C)C)ccc3C2=O)C(C)(C)C)cc1 | Active | 
Cc1ncsc1-c1ccc(CNC(=O)[C@@H]2C[C@@H](O)CN2C(=O)[C@@H](NC(=O)CCN2Cc3cc(C(=O)N[C@H]4C(C)(C)[C@H](Oc5ccc(C#N)c(Cl)c5)C4(C)C)ccc3C2=O)C(C)(C)C)cc1 | Active | 
Cc1ncsc1-c1ccc(CNC(=O)[C@@H]2C[C@@H](O)CN2C(=O)[C@@H](NC(=O)CCCCCCCN2Cc3ccc(C(=O)N[C@H]4C(C)(C)[C@H](Oc5ccc(C#N)c(Cl)c5)C4(C)C)cc3C2=O)C(C)(C)C)cc1 | Active | Activity [2]: 73%; Activity [3]: 40%; Activity [4]: Active; Activity [5]: Active; DC50 [6]: 41.9 nM
Cc1ncsc1-c1ccc(CNC(=O)[C@@H]2C[C@@H](O)CN2C(=O)[C@@H](NC(=O)CCCCCCN2Cc3cc(C(=O)N[C@H]4C(C)(C)[C@H](Oc5ccc(C#N)c(Cl)c5)C4(C)C)ccc3C2=O)C(C)(C)C)cc1 | Active | 
Cc1ncsc1-c1ccc(CNC(=O)[C@@H]2C[C@@H](O)CN2C(=O)[C@@H](NC(=O)CCCCCCCCN2Cc3cc(C(=O)N[C@H]4C(C)(C)[C@H](Oc5ccc(C#N)c(Cl)c5)C4(C)C)ccc3C2=O)C(C)(C)C)cc1 | Active | 
Cc1ncsc1-c1ccc(CNC(=O)[C@@H]2C[C@@H](O)CN2C(=O)[C@@H](NC(=O)CCCCN2Cc3ccc(NC(=O)C[C@@H]4N=C(c5ccc(Cl)cc5)c5c(sc(C)c5C)-n5c(C)nnc54)cc3C2=O)C(C)(C)C)cc1 |  | Activity [7]: Active
Cc1ncsc1-c1ccc(CNC(=O)[C@@H]2C[C@@H](O)CN2C(=O)[C@@H](NC(=O)CCCCCCCNC(=O)c2ccc(C(=O)N[C@H]3C(C)(C)[C@H](Oc4ccc(C#N)c(Cl)c4)C3(C)C)cc2)C(C)(C)C)cc1 |  | Activity [4]: Active
Cc1ncsc1-c1ccc(CNC(=O)[C@@H]2C[C@@H](O)CN2C(=O)[C@@H](NC(=O)COCCOCCN2Cc3cc(C(=O)N[C@H]4C(C)(C)[C@H](Oc5ccc(C#N)c(Cl)c5)C4(C)C)ccc3C2=O)C(C)(C)C)cc1 | Active | 
Cc1ncsc1-c1ccc(CNC(=O)[C@@H]2C[C@@H](O)CN2C(=O)[C@@H](NC(=O)COCCOCCOCCN2Cc3cc(C(=O)N[C@H]4C(C)(C)[C@H](Oc5ccc(C#N)c(Cl)c5)C4(C)C)ccc3C2=O)C(C)(C)C)cc1 | Active | 
Cc1ncsc1-c1ccc(CNC(=O)[C@@H]2C[C@@H](O)CN2C(=O)[C@@H](NC(=O)CCCCCCCN2Cc3cc(C(=O)N[C@H]4C(C)(C)[C@H](Oc5ccc(C#N)c(Cl)c5)C4(C)C)ccc3C2=O)C(C)(C)C)cc1 |  | Activity [4]: Active
Cc1ncsc1-c1ccc(CNC(=O)[C@@H]2C[C@@H](O)CN2C(=O)[C@@H](NC(=O)CCCCN2Cc3cc(NC(=O)C[C@@H]4N=C(c5ccc(Cl)cc5)c5c(sc(C)c5C)-n5c(C)nnc54)ccc3C2=O)C(C)(C)C)cc1 |  | DC50 [8]: 8.9 nM; Activity [9]: Active
